Data as given in ChEMBL document CHEMBL1153071, “Synthesis, biological evaluation, and SAR study of novel pyrazole analogues as inhibitors of Mycobacterium tuberculosis: part 2. Synthesis of rigid pyrazolones” (Bioorg Med Chem, 2009).
Converted amounts (≈) assume the structure as drawn.

System: Mycobacterium tuberculosis
Assay: Antimycobacterial activity against Mycobacterium tuberculosis
Type: functional
Conditions: not given
How it was run: (§1)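 Strain H37Rv ATCC 27294, kept on Löwenstein-Jensen slants and grown for inoculum in 7H9 broth with 10% ADC. Twofold agar dilution on Middlebrook 7H11 with 10% OADC, compound 0.0312–64 μg/mL. Each well received 10 μL of 1.5×10^5 cfu/mL (final 1.5×10^3 per well). Incubated 21–28 days. MIC (μg/mL) is the lowest concentration completely inhibiting visible growth.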

`Cc1[nH]n(-c2ccc(Br)cc2)c(=O)c1C(=O)c1ccc(Cl)cc1` and `Cc1[nH]n(-c2ccc(F)cc2)c(=O)c1C(=O)c1ccc(Cl)cc1` are the same in MIC: 4 µg/mL (≈ 10.2 µM) for the first, 4 µg/mL (≈ 12.1 µM) for the second.

`Cc1[nH]n(-c2ccc(Cl)cc2)c(=O)c1C(=O)c1ccc(Cl)cc1` and `Cc1nn(-c2ccccc2)c(O)c1C(=O)c1ccc(Cl)cc1` are the same in MIC: 4 µg/mL (≈ 11.5 µM) for the first, 4 µg/mL (≈ 12.8 µM) for the second.

System: Mycobacterium tuberculosis
Assay: Antimycobacterial activity against Mycobacterium tuberculosis H37Rv ATCC 27294 after 21 to 28 days by twofold agar dilution method
Type: functional
Conditions: not given
How it was run: as §1

First: CCCN(C)/C(=C1\C(=O)N(c2ccc(Cl)cc2)N=C1C)c1ccc(Cl)cc1
Second: CC1=NN(c2ccc(Cl)cc2)C(=O)/C1=C(/c1ccc(Cl)cc1)N(C)C
The MIC of the first is 4-fold higher: 64 µg/mL (≈ 159 µM) for the first, 16 µg/mL (≈ 42.7 µM) for the second.

Compared with `CC1=NN(c2ccc(Cl)cc2)C(=O)/C1=C\N(C)C`, `CC1=NN(c2ccc(Cl)cc2)C(=O)/C1=C\N1CCN(C)CC1` is lower in MIC: greater than 64 µg/mL for the first, 64 µg/mL (≈ 201 µM) for the second.

`CC1=NN(c2ccc(Cl)cc2)C(=O)/C1=C\N1CCN(c2ccccc2)CC1` and `CC(=O)N1CCN(/C=C2\C(=O)N(c3ccc(Cl)cc3)N=C2C)CC1` are the same in MIC: 64 µg/mL (≈ 168 µM) for the first, 64 µg/mL (≈ 185 µM) for the second.

Going from `CC1=NN(c2ccc(Cl)cc2)C(=O)/C1=C(/c1ccc(Cl)cc1)N1CCOCC1` to `CC1=NN(c2ccc(Cl)cc2)C(=O)/C1=C(/c1ccc(Cl)cc1)N1CCSCC1`, the MIC rises from 4 µg/mL (≈ 9.61 µM) to 8 µg/mL (≈ 18.5 µM) (2-fold).

`CC1=NN(c2ccc(Cl)cc2)C(=O)/C1=C\N1CCN(CCO)CC1` and `CC1=NN(c2ccc(Cl)cc2)C(=O)/C1=C\N1CCOCC1` are the same in MIC: 64 µg/mL (≈ 183 µM) for the first, 64 µg/mL (≈ 209 µM) for the second.

Compared with `CC1=NN(c2ccc(Cl)cc2)C(=O)/C1=C(/c1ccc(Cl)cc1)N1CCC(C)CC1`, `CC1=NN(c2ccc(Cl)cc2)C(=O)/C1=C(/c1ccc(Cl)cc1)N1CCN(C)CC1` is 16-fold lower in MIC: 64 µg/mL (≈ 149 µM) for the first, 4 µg/mL (≈ 9.32 µM) for the second.

Going from `CC1=NN(c2ccccc2)C(=O)/C1=C(/c1ccc(Cl)cc1)N1CCN(C)CC1` to `CC1=NN(c2ccccc2)C(=O)/C1=C(/c1ccc(Cl)cc1)N1CCOCC1`, the MIC rises from 8 µg/mL (≈ 20.3 µM) to 16 µg/mL (≈ 41.9 µM) (2-fold).

Compared with `CC1=NN(c2ccc(Cl)cc2)C(=O)/C1=C(/c1ccc(Cl)cc1)N1CCCCC1`, `CC1=NN(c2ccccc2)C(=O)/C1=C(/c1ccc(Cl)cc1)N1CCSCC1` is lower in MIC: greater than 64 µg/mL for the first, 8 µg/mL (≈ 20.1 µM) for the second.

Compared with `CC1=NN(c2ccccc2)C(=O)/C1=C(/c1ccc(Cl)cc1)N(C)C`, `CC1=NN(c2ccc(Cl)cc2)C(=O)/C1=C\Nc1ccccc1` is 2-fold higher in MIC: 32 µg/mL (≈ 94.2 µM) for the first, 64 µg/mL (≈ 205 µM) for the second.

System: not listed separately
Assay: Cytotoxicity against african green monkey Vero cells
Type: cell-based
Conditions: chlorocebus sabaeus

`CC1=NN(c2ccc(Cl)cc2)C(=O)/C1=C(/c1ccc(Cl)cc1)N1CCSCC1` and `CC1=NN(c2ccc(Cl)cc2)C(=O)/C1=C(/c1ccc(Cl)cc1)N1CCN(C)CC1` are within 1.5-fold of each other in CC50: 4.86 µg/mL (≈ 11.2 µM) for the first, 5.49 µg/mL (≈ 12.8 µM) for the second.

`CC1=NN(c2ccccc2)C(=O)/C1=C(/c1ccc(Cl)cc1)N1CCN(C)CC1` and `CC1=NN(c2ccccc2)C(=O)/C1=C(/c1ccc(Cl)cc1)N1CCSCC1` are within 1.5-fold of each other in CC50: 5.58 µg/mL (≈ 14.1 µM) for the first, 5.71 µg/mL (≈ 14.3 µM) for the second.
